These results are taken from ChEMBL document CHEMBL1157110, “Hopane-type triterpenes and binaphthopyrones from the scale insect pathogenic fungus Aschersonia paraphysata BCC 11964” (J Nat Prod, 2010).

Structures can show the parent of a compound that is named as a salt. Active and inactive are the calls of the source. The rule behind the calls is not given here.

In one assay the test system is Vero. Put plainly: Cytotoxicity against african green monkey Vero cells by green fluorescent protein microplate assay. The format is cell-based. To be noted: Chlorocebus sabaeus.
A further assay concerns KB. The assay can be described thus: Cytotoxicity against human KB cells after 45 hrs by resazurin microplate assay. The format is functional, cell-based. On the technique in general: The colour change of resazurin is a common sign of viable cells or microbes.
The next assay deals with NCI-H187. Put plainly: Cytotoxicity against human NCI-H187 cells after 45 hrs by resazurin microplate assay. The assay is classed as functional, cell-based. To be noted: NCI-H187, 45 h.
Another assay has as its system Plasmodium falciparum. The assay can be described thus: Antimalarial activity against Plasmodium falciparum K1 after 24 hrs by [G-3H]hypoxanthine uptake assay. The assay is classed as functional, organism-based. To be noted: K1, 24 h. The method, boiled down:
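Multidrug-resistant K1 strain, microculture radioisotope technique. Samples dissolved in DMSO as a 10 mg/mL stock, then diluted with water before testing. IC50 reported.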

The next assay concerns MCF7. The assay can be described thus: Cytotoxicity against human MCF7 cells after 45 hrs by resazurin microplate assay. As to conditions: MCF7, 45 h. The assay is classed as functional, cell-based.
In assay [1] the test system is Mycobacterium tuberculosis. Put plainly: Antituberculosis activity against Mycobacterium tuberculosis. The assay is classed as functional, organism-based.

For orientation: IC50 means the midpoint of a concentration-inhibition curve. As for `CC(C)C1=C2CC[C@]3(C)[C@H]([C@H](O)C[C@@H]4[C@@]5(C)CCCC(C)(C)[C@@H]5CC[C@]43C)[C@@]2(C)CC1`, the IC50 with Vero is greater than 118 µM; in the assay with KB, greater than 118 µM; in the assay with NCI-H187, greater than 118 µM; in the assay on Plasmodium falciparum, greater than 23 µM; with MCF7, greater than 118 µM. Also, the result in assay [1] was inactive.
For the compound `CC(C)C1=C2CC[C@]3(C)[C@H]([C@H](O)C[C@@H]4[C@@]5(C)CCCC(C)(C)[C@@H]5[C@@H](O)C[C@]43C)[C@@]2(C)CC1`, the concentration for half-maximal inhibition (IC50) in the assay on Vero was greater than 113 µM; in the assay on KB, greater than 113 µM; in the assay on NCI-H187, greater than 113 µM; in the assay with Plasmodium falciparum, 15 µM; in the assay with MCF7, greater than 113 µM. In addition, the result in assay [1] was inactive.
For the compound `C[C@H]1[C@@H](O)O[C@@H]2O[C@@]3(C)CC[C@H]4[C@H](C)CC[C@@H]1[C@@]24OO3` [ARTENIMOL], the concentration for half-maximal inhibition (IC50) with Plasmodium falciparum is 0.0046 µM.
Consider `CC1Cc2cc3c(-c4c(O)cc(O)c5c(O)c6c(cc45)CC(C)OC6=O)c(O)cc(O)c3c(O)c2C(=O)O1` (centres undefined) [ASCHERNAPHTHOPYRONE A], for which the IC50 in the assay with Vero was greater than 96 µM; in the assay with KB it was 17 µM; with NCI-H187, 4.5 µM; with Plasmodium falciparum, 7.3 µM; in the assay with MCF7, 87 µM. For the same compound, the result in assay [1] was inactive.
In the case of `CC1Cc2cc3cc(O)c(-c4c(O)cc5cc6c(c(O)c5c4O)C(=O)OC(C)C6)c(O)c3c(O)c2C(=O)O1` (centres undefined) [ASCHERNAPHTHOPYRONE B], the IC50 was 52 µM in the assay with Vero; greater than 96 µM in the assay with KB; 95 µM in the assay on NCI-H187; greater than 19 µM in the assay on Plasmodium falciparum; 79 µM in the assay on MCF7. The outcome in assay [1] was inactive.
In the assay on NCI-H187, `COc1cccc2c1C(=O)c1c(O)c3c(c(O)c1C2=O)C[C@@](O)(C(=O)CO)C[C@@H]3O[C@H]1C[C@H](N)[C@H](O)[C@H](C)O1` [DOXORUBICIN HYDROCHLORIDE] registered an IC50 of 0.086 µM.
For the compound `Cc1c2ccncc2c(C)c2c1[nH]c1ccccc12` [ELLIPTECINE], the IC50 in the assay with Vero is 3.8 µM; in the assay on NCI-H187 it was 1.5 µM.
Consider `CC(C)C1=C2CC[C@]3(C)[C@H](CC[C@@H]4[C@@]5(C)CCCC(C)(C)[C@@H]5[C@@H](O)C[C@]43C)[C@@]2(C)CC1` [ZEORININ], for which the IC50 in the assay with Vero is greater than 118 µM; in the assay with KB, greater than 118 µM; with NCI-H187, greater than 118 µM; in the assay with Plasmodium falciparum, greater than 23 µM; in the assay with MCF7 it was greater than 118 µM. In addition, in assay [1], the result was inactive.
